Shown are actives, neighbours in structure and some others; about 4.4% of the full set was active somewhere.
AHR act – AHR activators, primary screen, cell-based, luminescence, luciferase reporter, human; activation, % at 5 µM; 2.5% of 320,000 active; Aryl hydrocarbon receptor (Homo sapiens), P35869; AHR-responsive luciferase reporter cells; in the data active = activation above about 47%
Target sequence (P35869 whole entry, looked up): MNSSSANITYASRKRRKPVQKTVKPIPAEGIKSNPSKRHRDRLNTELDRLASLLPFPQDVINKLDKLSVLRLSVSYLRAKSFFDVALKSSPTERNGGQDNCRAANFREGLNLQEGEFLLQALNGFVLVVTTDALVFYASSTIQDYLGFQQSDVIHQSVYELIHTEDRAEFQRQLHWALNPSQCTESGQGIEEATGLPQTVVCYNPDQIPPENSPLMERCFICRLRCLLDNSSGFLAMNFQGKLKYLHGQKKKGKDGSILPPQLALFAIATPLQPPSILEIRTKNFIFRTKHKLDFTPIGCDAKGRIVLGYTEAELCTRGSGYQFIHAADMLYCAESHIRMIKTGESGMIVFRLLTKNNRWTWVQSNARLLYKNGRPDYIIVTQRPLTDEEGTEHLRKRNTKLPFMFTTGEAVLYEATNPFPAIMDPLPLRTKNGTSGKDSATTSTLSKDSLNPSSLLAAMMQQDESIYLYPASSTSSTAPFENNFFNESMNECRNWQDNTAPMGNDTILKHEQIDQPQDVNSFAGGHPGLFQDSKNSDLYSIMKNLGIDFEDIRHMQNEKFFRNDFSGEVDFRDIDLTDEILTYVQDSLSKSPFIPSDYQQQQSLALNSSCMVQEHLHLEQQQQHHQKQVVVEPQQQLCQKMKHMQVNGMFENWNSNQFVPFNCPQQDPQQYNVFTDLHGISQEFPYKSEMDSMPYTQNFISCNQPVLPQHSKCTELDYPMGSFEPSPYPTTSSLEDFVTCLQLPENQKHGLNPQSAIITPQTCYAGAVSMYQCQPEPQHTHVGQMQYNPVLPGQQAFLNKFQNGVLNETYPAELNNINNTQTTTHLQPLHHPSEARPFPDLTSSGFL
bovine MsrA act – bovine MsrA enzyme activators, primary screen, biochemical, absorbance, HTS; 0.3% of 360,000 active; purified bovine MsrA, absorbance read-out; activation, % at 10.6 µM; in the data active = activation above about 7.5%
Tb MetRS inh – T. brucei MetRS inhibitors, primary screen, biochemical, luminescence; purified T. brucei MetRS, ATP depletion, Kinase-Glo luminescence; inhibition, % at 11.9 µM; 0.4% of 360,000 active; AID 624268, 2012;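 active = inhibition above a per-plate cutoff of the control wells' mean inhibition plus 3 SD, cut at about 5.5% in these data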
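technique = Kinase-Glo luminescence, ATP depletion format | system = purified MetRS (methionyl-tRNA synthetase) enzyme from Trypanosoma brucei | timing = 15 min preincubation, 2 h reaction, all 25 °C | evaluation = percent inhibition versus plate control medians | dosing = single dose, 11.9 µM final nominal, 0.9% final DMSO | also added = substrates ATP, L-methionine and bulk Escherichia coli tRNA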
AI-2 QS modul – Vibrio harveyi AI-2 quorum sensing modulators, primary screen, JMH597 strain, luminescence/OD600 ratio; Vibrio harveyi JMH597 AI-2 luminescence/OD600 ratio, 9 h; active compounds read low; strain lacks LuxN and CqsS sensors; 0 = neutral-control median; activity change, % at 7.5 µM; 0.4% of 300,000 active; AID 2094, 2009; in the data active = activity change below about -75%, passing the limit was not always enough;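 also: luminescence divided by OD600 gain over 9 h not by final OD600 alone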
m5-HT2A agonist – mouse Htr2a agonists via beta-arrestin recruitment, primary screen, cell-based, luminescence; 5-hydroxytryptamine receptor 2A (Mus musculus), P35363; CHO-K1 mHTR2A beta-arrestin complementation; percent of 30 µM serotonin response; activation, % at 7.6 µM; 0.66% of 360,000 active; AID 624169, 2012;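 active = activation above a run cutoff, the mean activation of all tested compounds plus 3 SD, cut at about 14% in these data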
MsrA inh – bovine MsrA enzyme inhibitors, primary screen, biochemical, absorbance, HTS; inhibition, % at 15.5 µM; purified bovine MsrA, absorbance read-out; Methionine sulfoxide reductase A (Bos taurus); 0.75% of 360,000 active; in the data active = inhibition above about 4.5%
AHR act confirm – AHR activators, confirmation, cell-based, luminescence, luciferase reporter, human | 87% of 2,300 active | activation, % at 9 µM | shares compounds with AHR act | human cells, AHR-responsive luciferase reporter | AID 2845, 2010; in the data active = activation above about 49%;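 also: HepG2 hepatoma cells carrying a DRE-driven firefly luciferase reporter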
PXR act counter – human PXR activators, counter-screen for AHR activator project, cell-based, luciferase luminescence. shares compounds with AHR act. cell-based PXR reporter. activation, % at 11.6 µM. 88% of 2,300 active. AID 434939, 2010; in the data active = activation above about 11%;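 also: human hepatoma DPX-2 cells expressing full-length human PXR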
Each line names hits and unclear results; the compound was inactive in the other large screens (follow-up assays come after a bar, where shown).

Cc1cc(C(F)(F)F)nc(NNc2nc(C)cc(C(F)(F)F)n2)n1	none (no result: AHR act, AI-2 QS modul)
Cc1nn(-c2ccccc2)c(Cl)c1/C=N/N1CCN(c2ccccn2)CC1	AHR act 161.0 | AHR act confirm inactive | PXR act counter 27.2
O=C(Nc1cccc(F)c1)c1c(F)c(F)c(F)c(F)c1F	AHR act 95.0 | AHR act confirm 71.6 | PXR act counter 30.5
COc1cc2c(cc1NC(=O)c1ccc3c(c1)OCO3)oc1ccccc12	AHR act 98.5 | AHR act confirm 119.5 | PXR act counter 24.3
Cc1sc2nc(CSc3ccc([N+](=O)[O-])c(C(F)(F)F)c3)[nH]c(=O)c2c1C	AHR act 83.2 | AHR act confirm 76.2 | PXR act counter 31.6
Cc1ccc(S(=O)(=O)c2nc(-c3cccs3)oc2N2CCC(C(N)=O)CC2)cc1	none (no result: AI-2 QS modul)
CCCCCN(C(=O)Cc1c(C)n(CCCCC)c2ccccc12)c1ccc(Oc2cccnc2)c(C)c1	none (no result: AHR act, bovine MsrA act, Tb MetRS inh, AI-2 QS modul, m5-HT2A agonist)
CCOc1ccccc1N1CC(C(=O)NC2CCCCCC2)CC1=O (stereo not drawn)	none (no result: AI-2 QS modul)
COCCCN(Cc1ccco1)C(=O)c1cc2c(s1)-c1ccc(Cl)cc1S(=O)(=O)C2	none
N#C/C(=C/c1ccc(Sc2nc3ccccc3[nH]2)o1)c1cccc(Br)c1	AHR act 83, Tb MetRS inh 19 | AHR act confirm inactive | PXR act counter 84
CCC(C)Sc1ccc(-c2nc3ccc(C)cn3c2NCc2ccccc2)cc1 (stereo not drawn)	none (no result: AI-2 QS modul)
Cc1cccc(N2C(=O)CN=C2Nc2nc(C)cc(C)n2)c1	AHR act 92 | AHR act confirm 82 | PXR act counter 25
Cc1cccc(NC(=S)N/N=C/c2c[nH]c3ccccc23)c1	AHR act 135 | AHR act confirm 87 | PXR act counter 19
Nc1c2c(nc3ccccc13)N(c1ccccc1)CC2	AHR act 143 | AHR act confirm 105 | PXR act counter 22
COC(=O)[C@]12C[C@H](CC(=O)NCCCN3CCCC3=O)C(=O)N(CCC3=CCCCC3)C1=C[C@H](COCc1ccccc1)O[C@@H]2C	none (no result: AHR act, bovine MsrA act, Tb MetRS inh, AI-2 QS modul, m5-HT2A agonist)
Cc1nc(N2CCN(Cc3nc4ccccc4[nH]3)CC2)c2oc3ccccc3c2n1	none
C=CCOc1c(Br)cc(/C=N/NC(N)=O)cc1OC	AHR act 89.2 | AHR act confirm 111.9 | PXR act counter 25.2
CCOc1cccc(/C=C/c2ccc3cccc(O)c3n2)c1O	AHR act 96 | AHR act confirm 109 | PXR act counter inactive
CCC(C)C(=O)Nc1nc(C)c(-c2csc(Nc3cc(Cl)ccc3OC)n2)s1 (stereo not drawn)	AHR act 84.5 | AHR act confirm 56.4 | PXR act counter 30.2
O=C(CN1C(=O)c2ccc([N+](=O)[O-])cc2C1=O)NC1CCCCCC1	none
CC(C)CCN(C(=O)c1ccc(Br)cc1)c1c(N)n(Cc2ccccc2)c(=O)[nH]c1=O	none (no result: AI-2 QS modul)
COc1ccccc1NC(=O)c1cc(=O)[nH]c2ccccc12	AHR act 80.2 | AHR act confirm 92.0 | PXR act counter 15.6
CCOc1ccc(OCCOCCn2ccnc2)cc1	none
c1ccc(-c2c3ccccc3nc3[nH]c4ccccc4c23)cc1	AHR act 103 (no result: MsrA inh) | AHR act confirm 68 | PXR act counter 32
O=c1c(Cl)c2oc3ccccc3nc-2c2ccccc12	AHR act 81.0 (no result: MsrA inh) | AHR act confirm 122.8 | PXR act counter 15.8
O=C(Nc1cccc(F)c1)c1ccc(Br)o1	AHR act 120.3 | AHR act confirm 67.2 | PXR act counter 20.0
Cc1ccc(-c2nc3ccccn3c2NCc2ccc3c(c2)OCO3)cc1	AHR act 109 | AHR act confirm 79 | PXR act counter 85
C/C(=N\NC(=O)c1cc([N+](=O)[O-])cc([N+](=O)[O-])c1)c1ccco1	none
CCC(C)C(=O)Nc1nc(C)c(-c2csc(Nc3cc(OC)ccc3OC)n2)s1 (stereo not drawn)	AHR act 82.7 | AHR act confirm 61.1 | PXR act counter 52.5
Cc1ccc(Nc2ncccc2C(N)=O)cc1	AHR act 151 | AHR act confirm 133
Cc1ccc(OCCNC(=O)c2ccccc2OCc2c(C)noc2C)cc1	none (no result: AI-2 QS modul)
CCCCn1c(N)c(N(Cc2ccccc2OC)C(=O)c2c(CC)noc2C)c(=O)[nH]c1=O	none
Fc1ccc(NC(=S)NN=Cc2ccccc2Cl)cc1	none (no result: AHR act, AI-2 QS modul)
Cc1ccc(S(=O)(=O)N2CCC[C@H]2C(=O)OCC(=O)Nc2ccc3c(c2)OCO3)cc1	none (no result: AI-2 QS modul)
O=C(Nc1ccccc1C(=O)N/N=C/c1ccco1)c1ccc(F)cc1	AHR act 200 | AHR act confirm 111 | PXR act counter 12
Cn1c(=O)[nH]c2nnc(-c3ccc(Cl)c(Cl)c3)nc2c1=O	AHR act 112 | AHR act confirm inactive | PXR act counter 15
CC1CCN(Cc2nnnn2CCCC(=O)NCCN2CCOCC2)CC1	none
CC(=O)c1cccc(NC(=S)N2CCc3ccccc32)c1	AHR act 85.8 | AHR act confirm 106.9 | PXR act counter 60.5
Cc1ccc2cc3c(NC(=O)c4ccco4)nn(C)c3nc2c1	AHR act 81.7 | AHR act confirm 97.0 | PXR act counter inactive
CCOC(=O)C1=CC[C@@H](c2ccccc2)C(C#N)(C#N)[C@H]1/C=C/c1ccccc1	none (no result: AHR act, bovine MsrA act, Tb MetRS inh, AI-2 QS modul, m5-HT2A agonist)
COCCNC(=S)N1CCC2CC1c1cc(-c3ccc4c(c3)OCO4)ccc12 (stereo not drawn)	none (no result: AHR act, AI-2 QS modul)
O=C(Nc1nc2c(Br)cccc2s1)C1CC1	AHR act 132.1 (no result: MsrA inh) | AHR act confirm 96.8 | PXR act counter 17.9
CC/C(O)=C1\C(=O)CC(c2ccccc2)CC1=NC(C)C (stereo not drawn)	AHR act 123 | AHR act confirm inactive | PXR act counter 128
CCCS(=O)(=O)NC(=O)C1(C)CCN(C(=O)c2ccc(F)c(Cl)c2)C1 (stereo not drawn)	none (no result: AHR act, AI-2 QS modul)
O=C(CN1C2=NCCN2c2ccccc21)c1ccc(Br)cc1	AHR act 112, Tb MetRS inh 5.9 | AHR act confirm 71 | PXR act counter 21
COc1cc2c(cc1NC(=S)Nc1cccc(C(F)(F)F)c1)oc1ccccc12	AHR act 106.8 | AHR act confirm 92.1 | PXR act counter 29.3
CC(C)(C)C(=O)c1c(N)[nH]c(C(=O)c2ccccc2)c1-c1ccccc1	none (no result: AHR act, bovine MsrA act, Tb MetRS inh, AI-2 QS modul, m5-HT2A agonist)
CC(SC1=NCCS1)C(=O)Nc1nnc(-c2ccc(Cl)cc2)s1 (stereo not drawn)	none
Cn1nc(C(=O)Nc2nc3ccccc3[nH]2)c2ccccc2c1=O	AHR act 98.0 | AHR act confirm 73.2 | PXR act counter 18.7
Nc1cc(C(=O)c2cccs2)ccc1Cl	none
COc1ccc2oc(C(=O)OCC(=O)N(C)c3c(N)n(Cc4ccccc4)c(=O)[nH]c3=O)c(C)c2c1	none
